In ChEMBL document CHEMBL4020721 (Eur J Med Chem, 2017):

Key:
[1] = biological target: CYP2D6 (Homo sapiens, UniProt P10635); assay: Reversible inhibition of CYP2D6 in human liver microsomes at 10 uM after 20 mins in presence of NADPH by LC-MS/MS analysis; type: ADME; settings: liver microsomes
[2] = biological target: CYP2C19 (Homo sapiens, UniProt P33261); assay: Reversible inhibition of CYP2C19 in human liver microsomes at 10 uM after 20 mins in presence of NADPH by LC-MS/MS analysis; type: ADME; settings: liver microsomes
Sequence of CYP2C19 (P33261 whole entry): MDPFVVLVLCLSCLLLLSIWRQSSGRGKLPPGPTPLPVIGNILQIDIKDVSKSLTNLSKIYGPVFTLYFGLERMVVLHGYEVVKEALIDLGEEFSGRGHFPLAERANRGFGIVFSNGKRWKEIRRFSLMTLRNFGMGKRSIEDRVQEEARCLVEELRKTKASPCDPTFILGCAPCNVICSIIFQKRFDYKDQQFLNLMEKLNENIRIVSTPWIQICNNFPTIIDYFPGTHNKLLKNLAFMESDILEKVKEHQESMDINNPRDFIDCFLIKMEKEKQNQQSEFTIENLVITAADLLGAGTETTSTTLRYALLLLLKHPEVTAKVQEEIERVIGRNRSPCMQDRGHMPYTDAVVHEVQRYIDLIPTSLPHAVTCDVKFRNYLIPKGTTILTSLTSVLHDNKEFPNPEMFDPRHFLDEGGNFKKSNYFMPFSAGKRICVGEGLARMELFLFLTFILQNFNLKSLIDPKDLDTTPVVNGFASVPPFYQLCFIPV

[3] = test system: SNU-5; assay: Growth inhibition of human SNU5 cells after 72 hrs by CCK-8 assay; type: functional, cell-based
[4] = Drug recovery in rat liver microsomes at 1 uM measured after 30 mins by LC-MS/MS analysis; type: ADME, microsome; settings: liver microsomes, read-out: Drug recovery
[5] = Intrinsic clearance in human liver microsomes assessed per mg protein at 1 uM preincubated for 5 mins followed by NADPH addition measured after 5 to 30 mins by LC-MS/MS analysis; type: ADME, microsome; settings: read-out: CLH
How it was run: (§1)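 Microsomes (0.5 mg/ml) with 1 µM compound were preincubated 5 min at 37°C in 100 mM phosphate buffer pH 7.4, then started with 1 mM NADPH. Samples were taken at 0, 5, 10 and 30 min, quenched with acetonitrile/tinidazole and run by LC-MS/MS. CLint = k / microsomal protein concentration. Midazolam was the positive control.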

[6] = biological target: CYP3A4 (Homo sapiens, UniProt P08684); assay: Reversible inhibition of CYP3A4 in human liver microsomes at 10 uM after 20 mins in presence of NADPH by LC-MS/MS analysis; type: ADME; settings: liver microsomes
Sequence of CYP3A4 (P08684 whole entry): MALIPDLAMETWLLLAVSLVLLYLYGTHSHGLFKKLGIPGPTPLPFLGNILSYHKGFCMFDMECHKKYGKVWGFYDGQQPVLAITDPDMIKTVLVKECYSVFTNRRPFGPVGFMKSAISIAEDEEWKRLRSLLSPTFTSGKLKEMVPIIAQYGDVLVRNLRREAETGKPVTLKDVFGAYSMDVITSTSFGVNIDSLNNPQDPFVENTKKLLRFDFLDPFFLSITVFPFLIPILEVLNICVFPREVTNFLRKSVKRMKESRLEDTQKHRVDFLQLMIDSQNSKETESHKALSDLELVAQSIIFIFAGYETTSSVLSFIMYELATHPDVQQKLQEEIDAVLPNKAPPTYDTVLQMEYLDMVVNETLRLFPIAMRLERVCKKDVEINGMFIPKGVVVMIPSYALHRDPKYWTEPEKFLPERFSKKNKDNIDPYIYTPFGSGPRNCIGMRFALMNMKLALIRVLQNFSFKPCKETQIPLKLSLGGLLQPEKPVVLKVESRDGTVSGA

[7] = test system: NCI-H1993; assay: Growth inhibition of human NCI-H1993 cells after 72 hrs by CCK-8 assay; type: functional, cell-based
[8] = Intrinsic clearance in monkey liver microsomes assessed per mg protein at 1 uM preincubated for 5 mins followed by NADPH addition measured after 5 to 30 mins by LC-MS/MS analysis; settings: liver microsomes; read-out: CLH
[9] = Drug recovery in human liver microsomes at 1 uM measured after 30 mins by LC-MS/MS analysis; type: ADME, microsome; settings: liver microsomes, read-out: Drug recovery
How it was run: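 Liver microsomes (0.5 mg/ml) were incubated with 1 µM compound at 37°C in 100 mM phosphate buffer pH 7.4 without NADPH for 30 min. Reactions were quenched with acetonitrile/tinidazole internal standard and analysed by LC-MS/MS. Recovery (%) was taken from the compound/internal standard peak area ratio.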

[10] = biological target: T1, CYP1A2 (Homo sapiens, UniProt P05177); assay: Reversible inhibition of CYP1A2 in human liver microsomes at 10 uM after 20 mins in presence of NADPH by LC-MS/MS analysis; type: ADME
T1 sequence (P05177 whole entry): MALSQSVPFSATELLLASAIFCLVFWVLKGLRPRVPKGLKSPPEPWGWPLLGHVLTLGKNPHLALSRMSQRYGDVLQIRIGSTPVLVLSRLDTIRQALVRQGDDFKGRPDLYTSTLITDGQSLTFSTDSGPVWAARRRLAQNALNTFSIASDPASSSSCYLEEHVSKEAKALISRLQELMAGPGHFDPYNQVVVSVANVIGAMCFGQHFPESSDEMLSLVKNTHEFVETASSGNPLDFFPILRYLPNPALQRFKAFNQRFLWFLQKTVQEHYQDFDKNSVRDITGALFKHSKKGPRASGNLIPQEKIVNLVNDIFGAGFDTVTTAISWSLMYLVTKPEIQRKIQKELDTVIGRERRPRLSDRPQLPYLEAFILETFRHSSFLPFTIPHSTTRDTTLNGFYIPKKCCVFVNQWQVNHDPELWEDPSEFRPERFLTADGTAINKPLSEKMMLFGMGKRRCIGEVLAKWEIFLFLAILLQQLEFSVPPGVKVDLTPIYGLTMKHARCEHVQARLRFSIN

[11] = biological target: CYP2C9 (Homo sapiens, UniProt P11712); assay: Reversible inhibition of CYP2C9 in human liver microsomes at 10 uM after 20 mins by in presence of NADPH LC-MS/MS analysis; type: ADME; settings: liver microsomes
Sequence of CYP2C9 (P11712 whole entry): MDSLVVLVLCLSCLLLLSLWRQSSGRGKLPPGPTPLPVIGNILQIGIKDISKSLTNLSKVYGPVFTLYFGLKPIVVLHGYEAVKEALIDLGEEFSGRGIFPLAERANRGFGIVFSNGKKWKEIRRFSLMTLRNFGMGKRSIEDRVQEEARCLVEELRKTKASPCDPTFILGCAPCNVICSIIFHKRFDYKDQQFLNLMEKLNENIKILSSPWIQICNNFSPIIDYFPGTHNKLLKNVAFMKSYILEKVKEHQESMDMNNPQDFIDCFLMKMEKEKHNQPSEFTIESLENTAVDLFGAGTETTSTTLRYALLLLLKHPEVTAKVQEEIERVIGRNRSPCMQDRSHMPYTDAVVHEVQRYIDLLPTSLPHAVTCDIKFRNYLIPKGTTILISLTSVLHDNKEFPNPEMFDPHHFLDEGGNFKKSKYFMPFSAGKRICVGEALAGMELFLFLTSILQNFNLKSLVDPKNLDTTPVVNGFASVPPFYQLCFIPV

[12] = Intrinsic clearance in rat liver microsomes assessed per mg protein at 1 uM preincubated for 5 mins followed by NADPH addition measured after 5 to 30 mins by LC-MS/MS analysis; type: ADME, microsome; settings: read-out: CLH; how it was run: as §1
[13] = biological target: Cytochrome P450 3A4 (Homo sapiens, UniProt P08684); assay: Time dependent irreversible inhibition of CYP3A4 in human liver microsomes at 10 uM preincubated with compound followed by NADPH addition by LC-MS/MS analysis; type: ADME; settings: microsomes, 10 µM
Sequence of Cytochrome P450 3A4 (P08684 whole entry): as the sequence (P08684 whole entry) above
How it was run: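 HLM (0.2 mg/ml) with 10 µM compound were preincubated 0, 5, 10 or 20 min at 37°C with 1 mM NADPH or PBS. Substrate cocktail (halved concentrations) plus NADPH was then added for 10 min. Metabolites were measured by LC-MS/MS. Kobs is the slope of relative activity versus preincubation time.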

[14] = Drug recovery in monkey liver microsomes at 1 uM measured after 30 mins by LC-MS/MS analysis
[15] = test system: Rattus norvegicus; assay: (§2) Oral bioavailability in Sprague-Dawley rat plasma at 6 mg/kg by UPLC-MS/MS analysis; type: ADME, organism-based; settings: in vivo
How it was run: (§3)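 Male Sprague-Dawley rats (180-220 g) were fasted overnight with free access to water. Dosing was intravenous (n=2) or oral at 6 mg/kg (n=3). Heparinized blood was drawn from 0 to 1440 min. Plasma was frozen at -20°C, then precipitated with acetonitrile containing internal standard, centrifuged and analysed by UPLC-MS/MS.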

[16] = biological target: Hepatocyte growth factor receptor (Homo sapiens, UniProt P08581); assay: Inhibition of c-MET (unknown origin) using TK substrate-biotin peptide as substrate preincubated for 5 to 10 mins followed by ATP addition measured after 30 mins by HTRF assay
Sequence of Hepatocyte growth factor receptor (P08581 whole entry): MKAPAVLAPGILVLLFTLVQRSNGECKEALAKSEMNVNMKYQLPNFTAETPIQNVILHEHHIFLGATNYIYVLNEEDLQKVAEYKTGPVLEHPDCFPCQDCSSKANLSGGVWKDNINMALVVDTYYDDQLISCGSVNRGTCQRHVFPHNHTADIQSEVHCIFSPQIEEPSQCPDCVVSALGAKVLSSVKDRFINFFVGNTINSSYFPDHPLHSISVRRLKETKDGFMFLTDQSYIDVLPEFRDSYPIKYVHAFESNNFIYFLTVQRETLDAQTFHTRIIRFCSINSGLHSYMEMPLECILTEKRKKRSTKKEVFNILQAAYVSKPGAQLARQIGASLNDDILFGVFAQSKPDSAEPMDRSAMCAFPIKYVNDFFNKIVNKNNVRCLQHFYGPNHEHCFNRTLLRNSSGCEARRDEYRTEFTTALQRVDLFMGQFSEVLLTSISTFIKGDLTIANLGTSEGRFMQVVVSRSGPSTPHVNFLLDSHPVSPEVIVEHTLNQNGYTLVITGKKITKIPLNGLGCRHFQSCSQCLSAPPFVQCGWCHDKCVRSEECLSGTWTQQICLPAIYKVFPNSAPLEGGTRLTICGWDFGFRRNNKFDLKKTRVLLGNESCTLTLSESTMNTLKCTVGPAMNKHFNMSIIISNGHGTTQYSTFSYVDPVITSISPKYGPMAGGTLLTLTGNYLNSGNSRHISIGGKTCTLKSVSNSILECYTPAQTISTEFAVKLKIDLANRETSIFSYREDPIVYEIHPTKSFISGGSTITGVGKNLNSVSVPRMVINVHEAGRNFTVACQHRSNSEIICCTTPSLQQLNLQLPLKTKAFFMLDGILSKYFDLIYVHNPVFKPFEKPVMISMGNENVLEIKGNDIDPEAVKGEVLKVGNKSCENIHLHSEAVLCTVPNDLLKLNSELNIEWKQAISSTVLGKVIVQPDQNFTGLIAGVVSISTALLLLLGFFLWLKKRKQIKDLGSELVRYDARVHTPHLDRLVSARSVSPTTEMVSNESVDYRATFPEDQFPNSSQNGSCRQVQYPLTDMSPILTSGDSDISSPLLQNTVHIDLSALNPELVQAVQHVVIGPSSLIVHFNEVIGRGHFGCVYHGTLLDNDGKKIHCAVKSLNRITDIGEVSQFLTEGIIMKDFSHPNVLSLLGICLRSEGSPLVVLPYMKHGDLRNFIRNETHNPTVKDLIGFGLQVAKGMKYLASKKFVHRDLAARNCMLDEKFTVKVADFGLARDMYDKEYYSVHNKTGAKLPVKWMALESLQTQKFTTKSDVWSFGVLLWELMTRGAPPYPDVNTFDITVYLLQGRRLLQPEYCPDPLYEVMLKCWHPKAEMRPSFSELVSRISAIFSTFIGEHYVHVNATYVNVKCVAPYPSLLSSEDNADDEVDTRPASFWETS

[17] = as §2; type: ADME, organism-based; settings: Sprague-Dawley, plasma; how it was run: as §3

Sequence of CYP2D6 (P10635 whole entry): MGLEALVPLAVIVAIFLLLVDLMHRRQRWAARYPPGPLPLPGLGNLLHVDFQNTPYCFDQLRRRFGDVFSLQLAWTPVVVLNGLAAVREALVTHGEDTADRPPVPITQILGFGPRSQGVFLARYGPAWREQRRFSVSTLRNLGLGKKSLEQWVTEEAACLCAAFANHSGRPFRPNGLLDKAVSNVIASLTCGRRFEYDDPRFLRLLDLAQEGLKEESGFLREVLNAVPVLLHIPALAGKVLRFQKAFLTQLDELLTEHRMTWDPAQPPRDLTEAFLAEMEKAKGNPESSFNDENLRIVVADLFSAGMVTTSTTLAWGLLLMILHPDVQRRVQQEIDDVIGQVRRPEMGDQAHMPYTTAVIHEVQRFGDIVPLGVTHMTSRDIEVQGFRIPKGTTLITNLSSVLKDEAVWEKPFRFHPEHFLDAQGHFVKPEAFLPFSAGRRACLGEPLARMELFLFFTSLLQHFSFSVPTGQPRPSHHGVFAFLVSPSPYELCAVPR

inhibition at 20 min, 10 µM [1]	inhibition at 20 min, 10 µM [2]	IC50 ([3]; Homo sapiens, SNU-5, 72 h)	remaining at 0.5 h, 1 µM [4]	microsomal CLint at 1 µM [5]	inhibition at 20 min, 10 µM [6]	IC50 ([7]; Homo sapiens, NCI-H1993, 72 h)	microsomal CLint at 1 µM [8]	remaining at 0.5 h, 1 µM [9]	inhibition at 20 min, 10 µM [10]	inhibition at 20 min, 10 µM [11]	microsomal CLint at 1 µM [12]	TDI [13]	remaining at 0.5 h, 1 µM [14]	F [15]	IC50 [16]	IC50 ([3]; snu-5)	IC50 ([7]; nci-h1993)	bioavailability [17]	SMILES
< 50%	< 50%	1.7 nM	103%	5 µL/min/mg	< 50%	0.9 nM	11 µL/min/mg	101%	< 50%	< 50%	34 µL/min/mg	Active	65%	–	–	–	–	–	CC(c1cc2cc(-c3cnn(C)c3)cnc2cc1F)n1nnc2ncc(-c3cnn(C)c3)nc21 (stereo unspecified)
< 50%	< 50%	0.4 nM	94%	11 µL/min/mg	< 50%	0.4 nM	50 µL/min/mg	97%	< 50%	< 50%	12 µL/min/mg	Active	99%	–	–	–	–	–	CC(c1c(F)cc2ncc(-c3cnn(C)c3)cc2c1F)n1nnc2ncc(-c3ccc(C(N)=O)c(F)c3)nc21 (stereo unspecified)
–	–	–	–	–	–	–	–	–	–	–	–	–	–	8.6%	0.68 nM	0.8 nM	0.7 nM	–	CC(c1cc2cc(-c3cnn(C)c3)cnc2cc1F)n1nnc2ncc(-c3cnn(CCO)c3)nc21 (single isomer, unassigned; enantiomer 1)
–	–	–	–	–	–	0.6 nM	–	–	–	–	–	–	–	–	0.48 nM	0.6 nM	–	8.8%	CC(c1cc2cc(-c3cnn(C)c3)cnc2cc1F)n1nnc2ncc(-c3cnn(CCO)c3)nc21 (single isomer, unassigned; enantiomer 2)
